Laboratory results as given in article PMC3969088 (British Journal of Pharmacology, 2014).
Where no end group is shown, it is not given here.

Key:
[1] = target: AM1 receptor, CLR G35A (HA-CLR G35A with FLAG-RAMP2) (human) (UniProt Q16602)
[2] = target: AM1 receptor, CLR M42A (HA-CLR M42A with FLAG-RAMP2) (human) (UniProt Q16602)
[3] = target: AM1 receptor, CLR L34A (HA-CLR L34A with FLAG-RAMP2) (human) (UniProt Q16602)
[4] = target: AM1 receptor, CLR Q33A (HA-CLR Q33A with FLAG-RAMP2) (human) (UniProt Q16602)
[5] = target: AM1 receptor, CLR V36A (HA-CLR V36A with FLAG-RAMP2) (human) (UniProt Q16602)
[6] = target: AM1 receptor, CLR I52A (HA-CLR I52A with FLAG-RAMP2) (human) (UniProt Q16602)
[7] = target: AM1 receptor, CLR I32A (HA-CLR I32A with FLAG-RAMP2) (human) (UniProt Q16602)
[8] = target: AM1 receptor, RAMP2 E101A (HA-CLR with FLAG-RAMP2 E101A) (human) (UniProt Q16602)
[9] = target: AM2 receptor, RAMP3 W84A (HA-CLR with RAMP3 W84A) (human) (UniProt Q16602)
[10] = target: AM2 receptor, RAMP3 W84F (HA-CLR with RAMP3 W84F) (human) (UniProt Q16602)
[11] = target: AM2 receptor, wild type (HA-CLR with RAMP3) (human) (UniProt Q16602)
[12] = target: AM2 receptor, CLR Q33A (HA-CLR Q33A with RAMP3) (human) (UniProt Q16602)
[13] = target: AM2 receptor, CLR I32A (HA-CLR I32A with RAMP3) (human) (UniProt Q16602)
[14] = target: AM2 receptor, CLR I52A (HA-CLR I52A with RAMP3) (human) (UniProt Q16602)
[15] = target: AM2 receptor, CLR G35A (HA-CLR G35A with RAMP3) (human) (UniProt Q16602)
[16] = target: AM2 receptor, CLR M42A (HA-CLR M42A with RAMP3) (human) (UniProt Q16602)
[17] = target: AM2 receptor, CLR L34A (HA-CLR L34A with RAMP3) (human) (UniProt Q16602)
[18] = target: AM2 receptor, CLR T37A (HA-CLR T37A with RAMP3) (human) (UniProt Q16602)
[19] = target: AM2 receptor, CLR Q45A (HA-CLR Q45A with RAMP3) (human) (UniProt Q16602)
[20] = target: AM2 receptor, CLR V36A (HA-CLR V36A with RAMP3) (human) (UniProt Q16602)
[21] = target: AM2 receptor, CLR I41A (HA-CLR I41A with RAMP3) (human) (UniProt Q16602)
[22] = target: AM2 receptor, wild type (HA-CLR with RAMP3) (human) (UniProt Q16602); remark: listed apart in the source
[23] = target: CGRP receptor, CLR I41A (HA-CLR I41A with RAMP1) (UniProt Q16602)
[24] = target: CGRP receptor, CLR M42A (HA-CLR M42A with RAMP1) (UniProt Q16602)
[25] = target: CGRP receptor, wild type (HA-CLR with RAMP1) (UniProt Q16602)
[26] = target: CGRP receptor, CLR G35A (HA-CLR G35A with RAMP1) (UniProt Q16602)
[27] = target: CGRP receptor, CLR L34A (HA-CLR L34A with RAMP1) (UniProt Q16602)
[28] = target: CGRP receptor, CLR I32A (HA-CLR I32A with RAMP1) (UniProt Q16602)
[29] = target: CGRP receptor, CLR T37A (HA-CLR T37A with RAMP1) (UniProt Q16602)
[30] = target: CGRP receptor, CLR Q45A (HA-CLR Q45A with RAMP1) (UniProt Q16602)
[31] = system: CLR mutants at the AM2 receptor; test: specific binding of [125I]-rAM to CLR mutants at the AM2 receptor; design: species or system human; details: Cos7, 4°C 1 h
Procedure, shortened: (§1)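 Cos7 cells transiently cotransfected (PEI, 1 μg DNA/well total) with HA-tagged human CLR mutants plus FLAG-human RAMP2 (AM1) or untagged human RAMP3 (AM2). Cells incubated in DMEM/0.5% BSA with [125I]-rAM ([…], 30 000 cpm/well) at 4°C for 1 h, washed with ice-cold PBS, NaOH-solubilised and gamma-counted. […] Specific binding normalised to the WT mean.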

[32] = system: CLR mutants at the AM1 receptor; test: specific binding of [125I]-rAM to CLR mutants at the AM1 receptor; design: species or system human; details: Cos7, 4°C 1 h
Procedure, shortened: as §1

Substance “Human adrenomedullin 2 (AM2-47) (from UniProt Q7Z4H4 101-148) (peptide)” has a pEC50, cAMP production in Cos7 cells [1] of 7.92, a pEC50, cAMP production in Cos7 cells [2] of 7.86 and a pEC50, cAMP production in Cos7 cells [3] of 7.64. For the same substance, the pEC50, cAMP production in Cos7 cells [4] was 7.89, the pEC50, cAMP production in Cos7 cells [5] was 7.89 and the pEC50, cAMP production in Cos7 cells [6] was 8.11. For the same substance, the pEC50, cAMP production in Cos7 cells [7] was 8.24, the pEC50, cAMP production in Cos7 cells [8] was 7.39 and the pEC50, cAMP production in Cos7 cells [9] was 9.02. For the same substance, the pEC50, cAMP production in Cos7 cells [10] was 9.38, the pEC50, cAMP production in Cos7 cells; WT control paired with RAMP3 W84A [11] was 9.62 and the pEC50, cAMP production in Cos7 cells; WT control paired with RAMP3 W84F [11] was 9.63. For the same substance, the pEC50, cAMP production in Cos7 cells [12] was 8.56, the pEC50, cAMP production in Cos7 cells [13] was 9.47 and the pEC50, cAMP production in Cos7 cells [14] was 9.12. It also gave a pEC50, cAMP production in Cos7 cells [15] of 8.78, a pEC50, cAMP production in Cos7 cells [16] of 8.61 and a pEC50, cAMP production in Cos7 cells [17] of 9.13. The pEC50, cAMP production in Cos7 cells [18] was 7.7, the pEC50, cAMP production in Cos7 cells [19] was 8.94 and the pEC50, cAMP production in Cos7 cells [20] was 8.62. The pEC50, cAMP production in Cos7 cells [21] was 8.47, the pEC50, cAMP production in Cos7 cells; WT control paired with CLR G35A [22] was 9.09 and the pEC50, cAMP production in Cos7 cells; WT control paired with CLR I32A [22] was 9.83. The pEC50, cAMP production in Cos7 cells; WT control paired with CLR I41A [22] was 9.32, the pEC50, cAMP production in Cos7 cells; WT control paired with CLR I52A [22] was 9.29 and the pEC50, cAMP production in Cos7 cells; WT control paired with CLR L34A [22] was 9.42. For the same substance, the pEC50, cAMP production in Cos7 cells; WT control paired with CLR M42A [22] was 8.82, the pEC50, cAMP production in Cos7 cells; WT control paired with CLR Q33A [22] was 8.59 and the pEC50, cAMP production in Cos7 cells; WT control paired with CLR Q45A [22] was 8.95. For the same substance, the pEC50, cAMP production in Cos7 cells; WT control paired with CLR T37A [22] was 9.13, the pEC50, cAMP production in Cos7 cells; WT control paired with CLR V36A [22] was 9.09 and the pEC50, cAMP production in Cos7 cells [23] was 7.23. The pEC50, cAMP production in Cos7 cells [24] was 8.27, the pEC50, cAMP production in Cos7 cells; WT control paired with CLR G35A [25] was 8.4 and the pEC50, cAMP production in Cos7 cells; WT control paired with CLR I32A [25] was 8.42. For the same substance, the pEC50, cAMP production in Cos7 cells; WT control paired with CLR I41A [25] was 8.31, the pEC50, cAMP production in Cos7 cells; WT control paired with CLR L34A [25] was 8.51 and the pEC50, cAMP production in Cos7 cells; WT control paired with CLR M42A [25] was 8.33. It also gave a pEC50, cAMP production in Cos7 cells; WT control paired with CLR Q45A [25] of 8.65, a pEC50, cAMP production in Cos7 cells; WT control paired with CLR T37A [25] of 8.31 and a pEC50, cAMP production in Cos7 cells; WT control paired with CLR V36A [25] of 8.42. It also gave a pEC50, cAMP production in Cos7 cells [26] of 8.04, a pEC50, cAMP production in Cos7 cells [27] of 8.44 and a pEC50, cAMP production in Cos7 cells [28] of 8.52. For the same substance, the pEC50, cAMP production in Cos7 cells [29] was 7.47 and the pEC50, cAMP production in Cos7 cells [30] was 7.97.

For “[^125I]-rAM: rat AM (rAM) iodinated using iodobeads, purified by reverse phase HPLC; radioligand (YRQSMNQGSRSTGCRFGTCTMQKLAHQIYQFTDKDKDGMAPRNKISPQGY; ends and bridges not checked; also: 125I label, residue not given here)”, the “specific binding of [125I]-rAM” value ([31]; CLR M42A and Q45A) was “retained”, the “specific binding of [125I]-rAM” value ([31]; CLR T37A and I41A) was “abolished” and the “specific binding of [125I]-rAM” value ([32]; CLR I52A (printed 152A)) was “retained binding”. The “specific binding of [125I]-rAM” value ([32]; CLR M42A and Q45A) was “abolished” and the “specific binding of [125I]-rAM” value ([32]; CLR T37A and I41A) was “abolished”.
